Published values gathered from unrelated publications.
Protocols differ between the studies behind these lines.

Compound | target or system | test | system | conditions | measurement | value
CO[C@H]1/C=C/O[C@@]2(C)Oc3c(C)c(O)c4c(O)c(c(/C=N/N5CCN(C6CCCC6)CC5)c(O)c4c3C2=O)NC(=O)/C(C)=C\C=C\[C@H](C)[C@H](O)[C@@H](C)[C@@H](O)[C@@H](C)[C@H](OC(C)=O)[C@@H]1C | Plasmodium falciparum | parasite growth | DD2 | drug-resistant strain, blood stage | IC50 | 1980 nM
CCN1CCN(Cc2ccc(Nc3nc4ccc(Oc5ccnc(NC(=O)C6CCN(C)CC6)c5)cc4n3C)cc2C(F)(F)F)CC1 | Plasmodium falciparum | parasite growth, SYBR Green | DD2 | blood stage | EC50 | 116 nM
CO[C@H]1C[C@H](O[C@@H]2/C(C)=C/C[C@@H]3C[C@@H](C[C@]4(CC[C@H](C)[C@@H](C5CCCCC5)O4)O3)OC(=O)[C@@H]3C=C(C)/C(=N/O)[C@H]4OC/C(=C\C=C\[C@@H]2C)[C@]43O)O[C@@H](C)[C@@H]1O | Plasmodium falciparum | parasite growth | K1 | drug-resistant strain, blood stage | IC50 | 311 nM
Cc1cccc(F)c1NC(=N)CC(O)c1cc2c(F)cc(F)cc2c2cc(C(F)(F)F)ccc12 (stereo not drawn) | Plasmodium falciparum | parasite growth, ELISA | 3D7 | 72 h, blood stage | IC50 | 13.2 nM
CC(C)C[C@H](NC(=O)[C@H](CCC(=O)O)NC(=O)[C@H](CCCCN)NC(=O)[C@H](CCCCN)NC(=O)[C@H](CC(C)C)NC(=O)[C@H](CC(C)C)NC(=O)[C@H](CCCCN)NC(=O)[C@H](CCCCN)NC(=O)[C@H](CC(C)C)NC(=O)[C@H](CC(C)C)NC(=O)[C@H](CCCCN)NC(=O)[C@H](CCCCN)NC(=O)[C@H](CC(C)C)NC(=O)[C@@H](N)CC(C)C)C(N)=O | HCCC9810 | cell growth or viability, CCK-8 |  |  | IC50 | 10200 nM
COc1cc(NC(=N)CC(O)c2cc3c(F)cc(F)cc3c3cc(C(F)(F)F)ccc23)ccc1Br (stereo not drawn) | Plasmodium falciparum | parasite growth, ELISA | 3D7 | 72 h, blood stage | IC50 | 13.6 nM
CC(C)C[C@H](NC(=O)[C@H](CC(C)C)NC(=O)[C@H](CCCCN)NC(=O)[C@H](CCCCN)NC(=O)[C@H](CC(C)C)NC(=O)[C@H](CC(C)C)NC(=O)[C@H](CCCCN)NC(=O)[C@H](CCCCN)NC(=O)[C@H](CC(C)C)NC(=O)[C@H](CC(C)C)NC(=O)[C@H](CCCCN)NC(=O)[C@H](CCCCN)NC(=O)[C@H](CCC(=O)O)NC(=O)[C@@H](N)CC(C)C)C(N)=O | HCCC9810 | cell growth or viability, CCK-8 |  |  | IC50 | 6960 nM
C[C@@H]1CC[C@H]2[C@@H](C)C(=O)O[C@@H]3O[C@@]4(C)CC[C@@H]1[C@]32OO4 | Plasmodium falciparum | parasite growth | K1 | drug-resistant strain, blood stage | IC50 | 0.6 nM
CC(C)C[C@H](NC(=O)[C@H](CC(C)C)NC(=O)[C@H](CCCCN)NC(=O)[C@H](CCCCN)NC(=O)[C@H](CC(C)C)NC(=O)[C@H](CC(C)C)NC(=O)[C@H](CCCCN)NC(=O)[C@H](CCCCN)NC(=O)[C@H](CCC(=O)O)NC(=O)[C@H](CC(C)C)NC(=O)[C@H](CCCCN)NC(=O)[C@H](CCCCN)NC(=O)[C@H](CC(C)C)NC(=O)[C@@H](N)CC(C)C)C(N)=O | HCCC9810 | cell growth or viability, CCK-8 |  |  | IC50 | 325000 nM
N=C(CC(O)c1cc2c(F)cc(F)cc2c2cc(C(F)(F)F)ccc12)NCc1ccc(F)cc1 (stereo not drawn) | Plasmodium falciparum | parasite growth, ELISA | 3D7 | 72 h, blood stage | IC50 | 1110 nM
CC(C)C[C@H](NC(=O)[C@H](CC(C)C)NC(=O)[C@H](CCCCN)NC(=O)[C@H](CCCCN)NC(=O)[C@H](CCC(=O)O)NC(=O)[C@H](CC(C)C)NC(=O)[C@H](CCCCN)NC(=O)[C@H](CCCCN)NC(=O)[C@H](CC(C)C)NC(=O)[C@H](CC(C)C)NC(=O)[C@H](CCCCN)NC(=O)[C@H](CCCCN)NC(=O)[C@H](CC(C)C)NC(=O)[C@@H](N)CC(C)C)C(N)=O | HCCC9810 | cell growth or viability, CCK-8 |  |  | IC50 | 8320 nM
CCN(CC)CCOc1ccc2c(c1)C(=O)c1cc(OCCN(CC)CC)ccc1-2 | Plasmodium falciparum | parasite growth | K1 | drug-resistant strain, blood stage | IC50 | 500 nM
N=C(CC(O)c1cc2c(F)cc(F)cc2c2cc(C(F)(F)F)ccc12)Nc1cccc(F)c1 (stereo not drawn) | Plasmodium falciparum | parasite growth, ELISA | 3D7 | 72 h, blood stage | IC50 | 2.1 nM
COc1ccc2cc1Oc1ccc(cc1)C[C@H]1c3c(cc4c(c3Oc3cc5c(cc3OC)CCN(C)[C@@H]5C2)OCO4)CCN1C | Plasmodium falciparum | parasite growth | DD2 | drug-resistant strain, blood stage | IC50 | 136 nM
N.N.[Cl][Pt][Cl] | RS4-11 | cell growth or viability, ATP luminescence |  | 10 µM, 72 h | inhibition | 100%
